Results published in ChEMBL document CHEMBL3232870, “Discovery of 3-(4-methanesulfonylphenoxy)-N-[1-(2-methoxy-ethoxymethyl)-1H-pyrazol-3-yl]-5-(3-methylpyridin-2-yl)-benzamide as a novel glucokinase activator (GKA) for the treatment of type 2 diabetes mellitus” (Bioorg Med Chem, 2014).
pEC50: −log10 of the molar value.

Tests used:
Hexokinase-4 = biological target: T1, Hexokinase-4 (Homo sapiens, UniProt P35557); experiment: Activation of recombinant human pancreatic glucokinase using 10 mM glucose by spectrophotometry
T1 sequence (P35557 whole entry): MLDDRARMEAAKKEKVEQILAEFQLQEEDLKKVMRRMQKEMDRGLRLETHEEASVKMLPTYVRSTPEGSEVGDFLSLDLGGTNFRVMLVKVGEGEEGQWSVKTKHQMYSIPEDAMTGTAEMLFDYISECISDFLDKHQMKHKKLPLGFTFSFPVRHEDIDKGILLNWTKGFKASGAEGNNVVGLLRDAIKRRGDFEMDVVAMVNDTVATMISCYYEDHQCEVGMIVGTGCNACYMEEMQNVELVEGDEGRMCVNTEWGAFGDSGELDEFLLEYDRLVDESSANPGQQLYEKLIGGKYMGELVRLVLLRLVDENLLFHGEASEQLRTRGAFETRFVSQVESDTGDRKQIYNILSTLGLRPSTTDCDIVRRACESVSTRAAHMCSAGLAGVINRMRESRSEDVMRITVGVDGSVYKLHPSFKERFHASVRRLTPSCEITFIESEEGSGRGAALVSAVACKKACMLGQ
Summary of the method: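 Purified recombinant human pancreatic glucokinase, compounds in DMSO. Buffer: 25 mM HEPES pH 7.4, 10 mM glucose, 25 mM KCl, 1 mM MgCl2, 1 mM DTT, 1 mM ATP, 1 mM NADP, 2.5 U/mL G6PDH. Activity was expressed against DMSO-only control (100%). EC50 came from 12 concentrations fitted to a variable-slope sigmoidal curve. Values are means of three duplicate runs.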

Mus musculus [1] = experiment: Antidiabetic activity in glucose-treated C57BL/J6 db/db mouse assessed as reduction of glucose AUC at 50 mg/kg, po preincubated for 30 mins followed by glucose challenge measured after 30 to 180 mins by oral glucose tolerance test relative to control; assay type: functional; set-up: scale not given: the % may be the effect or the level left; conditions: in the assay text read “C57BL/J6 mouse” for “C57BL/J6 db/db mouse”
Summary of the method: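 Oral glucose tolerance test. Mice: eight-week-old male C57BL/6 or ten-week-old male C57BLKS/J db/db, fasted overnight with water. Compound or 0.5% methylcellulose vehicle given orally, then an oral 2 g/kg glucose challenge 30 min later. Tail-tip blood glucose was read just before and at 30, 60, 90, 120 and 180 min. AUC was calculated from the time–glucose curve; n = 6.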

Hepatocyte = experiment: Induction of 2-Deoxy-D-[3H]-glucose uptake in rat Hepatocytes using 5.5 mM glucose after 4 hrs by liquid scintillation counting; assay type: functional
Summary of the method: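 Rat primary hepatocytes, isolated by collagenase liver perfusion, viability over 85%. Cells attached 36 h on collagen I in MEM with 10% FBS, then serum-starved 12 h. Incubated 4 h in serum-free MEM with 5.5 mM glucose and 2-deoxy-D-[3H]-glucose, with or without compound. Washed in ice-cold PBS, lysed in 0.1 N NaOH, scintillation counted, expressed as % increase over control.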

Mus musculus [2] = experiment: Toxicity in fasting C57BL/J6 mouse assessed as glucose lowering effect at 30 mg/kg, po after 30 to 360 mins; assay type: organism-based; set-up: dose 30 mg/kg, route oral; conditions: in vivo
Summary of the method: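 Eight-week-old male C57BL/6 mice were fasted 6 h with free access to water, then dosed orally with compound or 0.5% methylcellulose vehicle, with no glucose challenge. Blood glucose was followed up to 360 min, n = 6 per group.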

Mus musculus [3] = experiment: Antidiabetic activity in glucose-treated C57BL/J6 mouse assessed as reduction of glucose AUC at 300 mg/kg, po preincubated for 30 mins followed by glucose challenge measured after 30 to 180 mins by oral glucose tolerance test relative to control; set-up: scale not given: the % may be the effect or the level left

SMILES	pEC50 (Hexokinase-4)	Activity (Mus musculus [1])	fold change (FC) (Hepatocyte)	Activity (Mus musculus [2])	Activity (Mus musculus [3])
CCCNCc1csc(NC(=O)c2cc(Oc3ccc(S(C)(=O)=O)cc3)cc(-c3ncccc3C)c2)n1	< 4.30	–	–	–	–
CCNC(=O)Cc1csc(NC(=O)c2cc(Oc3ccc(S(C)(=O)=O)cc3)cc(-c3ncccc3C)c2)n1	8.30	-0.3%	2.54	–	–
CCOCn1ccc(NC(=O)c2cc(Oc3ccc(S(C)(=O)=O)cc3)cc(-c3ncccc3C)c2)n1	< 4.30	–	–	–	–
CCN(CC)Cc1csc(NC(=O)c2cc(Oc3ccc(S(C)(=O)=O)cc3)cc(-c3ncccc3C)c2)n1	< 4.30	–	–	–	–
CCN(CC)CCn1ccc(NC(=O)c2cc(Oc3ccc(S(C)(=O)=O)cc3)cc(-c3ncccc3C)c2)n1	< 4.30	–	–	–	–
Cc1cccnc1-c1cc(Oc2ccc(S(C)(=O)=O)cc2)cc(C(=O)Nc2nc(CN3CCN(C)CC3)cs2)c1	6.16	4.4%	1.19	–	–
COCCN(CCOC)Cc1csc(NC(=O)c2cc(Oc3ccc(S(C)(=O)=O)cc3)cc(-c3ncccc3C)c2)n1	5.61	20.2%	2.02	–	–
Cc1cccnc1-c1cc(Oc2ccc(S(C)(=O)=O)cc2)cc(C(=O)Nc2ncc(F)s2)c1	6.62	22.6%	1.75	–	–
Cc1cccnc1-c1cc(Oc2ccc(S(C)(=O)=O)cc2)cc(C(=O)Nc2ccn(C)n2)c1	6.09	24.1%	1.74	–	–
C#CCNCc1csc(NC(=O)c2cc(Oc3ccc(S(C)(=O)=O)cc3)cc(-c3ncccc3C)c2)n1	6.97	–	2.35	–	–
Cc1cccnc1-c1cc(Oc2ccc(S(C)(=O)=O)cc2)cc(C(=O)Nc2nc(CNC(C)C)cs2)c1	6.33	2.2%	1.47	–	–
COCC(C)NCc1csc(NC(=O)c2cc(Oc3ccc(S(C)(=O)=O)cc3)cc(-c3ncccc3C)c2)n1 (centres undefined)	8.10	–	1.72	–	–
Cc1cccnc1-c1cc(Oc2ccc(S(C)(=O)=O)cc2)cc(C(=O)Nc2nc(CN3CCOCC3)cs2)c1	6.67	–	2.1	–	–
N[C@@H](CC(=O)N1CCn2c(nnc2C(F)(F)F)C1)Cc1cc(F)c(F)cc1F [SITAGLIPTIN]	–	–	–	Non-toxic	–
CN(C)C(=N)NC(=N)N [METFORMIN]	–	–	–	–	29.9%
Cc1cccnc1-c1cc(Oc2ccc(S(C)(=O)=O)cc2)cc(C(=O)Nc2nc(CC(=O)NC3CC3)cs2)c1	6.99	-3.1%	1.8	–	–
Cc1cccnc1-c1cc(Oc2ccc(S(C)(=O)=O)cc2)cc(C(=O)Nc2nccs2)c1	7.02	29.8%	1.98	–	–
COCCN(C)Cc1csc(NC(=O)c2cc(Oc3ccc(S(C)(=O)=O)cc3)cc(-c3ncccc3C)c2)n1	5.13	–	1.46	–	–
Cc1cccnc1-c1cc(Oc2ccc(S(C)(=O)=O)cc2)cc(C(=O)Nc2nc(CN3CCNCC3)cs2)c1	< 4.30	–	–	–	–
COC(CNCc1csc(NC(=O)c2cc(Oc3ccc(S(C)(=O)=O)cc3)cc(-c3ncccc3C)c2)n1)OC	7.48	–	1.92	–	–
Cc1cccnc1-c1cc(Oc2ccc(S(C)(=O)=O)cc2)cc(C(=O)Nc2ccn(CCN3CCOCC3)n2)c1	6.36	17.8%	1.86	–	–
